In publication PMC3728914 (ACS medicinal chemistry letters, 2013):
Blank lines part the entries; values can stand above or below the compound they belong to.

Key:
RPA70N [1] = biological target: T1, RPA70N (Homo sapiens, UniProt P27694); test: Fluorescence polarization anisotropy; format: binding; details: for ligand efficiency: from FPA Kd
Summary of the method: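 Displacement of a FITC-labelled ATRIP-derived peptide from RPA70N was read as fluorescence polarization anisotropy. Compounds were titrated to give dose-dependent anisotropy changes, from which IC50 was determined. Kd was calculated from IC50 with the Cheng–Prusoff equation and reported as the average of n = 2.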

[2] = test system: DNA-binding domain of RPA; details: in vitro; cited from earlier work
RPA70N-Rad9 = details: cited from earlier work
RPA70N-p53 = details: cited from earlier work
RPA70N [3] = biological target: T1, RPA70N; test: NMR; format: binding; details: initial fragment hits
[4] = biological target: full length heterotrimeric RPA (Homo sapiens, UniProt P27694); test: Electrophoresis mobility shift assay; format: binding; details: EMSA, concentrations up to 100 μM

inhibition of the RPA70N-ATRIP interaction (RPA70N [1]; FPA assay): did not inhibit
Compound: CCOc1ccc2cc(C3CN(C(=O)CCC(=O)O)N=C3c3ccc(Br)cc3)c(Cl)nc2c1 (centres unmarked) [Compound 1, reference compound]
disruption of RPA interaction with DNA [2]: disrupts its interaction with DNA

Compound: CC(C)C1=C[C@]23CC[C@@H]4[C@](C)(CCC[C@@]4(C)C(=O)O)[C@H]2C[C@@H]1[C@@H](C(=O)O)[C@@H]3C(=O)O [Compound 2, fumaropimaric acid]
disruption of RPA70N-Rad9 interaction (RPA70N-Rad9): disrupt both RPA70N-Rad9 and RPA70N-p53 interactions
disruption of RPA70N-p53 interaction (RPA70N-p53): disrupt both RPA70N-Rad9 and RPA70N-p53 interactions

Compound: O=C(O)c1sc2cc(Cl)ccc2c1Cl [Compound 3]
ligand efficiency (LE) (RPA70N [3]): 0.32

ligand efficiency (LE) (RPA70N [3]): 0.32
Compound: Clc1ccc(-c2nnn[nH]2)cc1 [Compound 4]

ligand efficiency (RPA70N [1]): 0.22
Compound: O=C(O)c1sc2cc(-n3c(S)nnc3-c3ccccc3)ccc2c1Cl [Compound 5]

ligand efficiency (RPA70N [1]): 0.17
Compound: O=C(O)c1cc2ccc(-n3c(S)nnc3-c3cccc(Oc4ccccc4)c3)cc2s1 [Compound 13e]

ligand efficiency (RPA70N [1]): 0.18
Compound: O=C(O)c1sc2cc(-n3c(S)nnc3-c3cccc(Oc4ccccc4)c3)ccc2c1Cl [Compound 14d]

Compound: O=C(O)c1sc2cc(-n3c(S)nnc3-c3ccc(Br)c(Cl)c3)ccc2c1Cl [Compound 14n]
disruption of RPA-ssDNA interactions [4]: Neither 14q nor 14n showed evidence of disrupting RPA-ssDNA interactions

Compound: O=C(O)c1sc2cc(-n3c(S)nnc3-c3ccc(Cl)c(Cl)c3)ccc2c1Cl [Compound 14q]
disruption of RPA-ssDNA interactions [4]: Neither 14q nor 14n showed evidence of disrupting RPA-ssDNA interactions
